Active and inactive are the calls of the source. The calls are words filed in the database; no cut-off is given here.
What was measured:
Saccharomyces cerevisiae = test: Inhibition of yeast alpha-glucosidase at 0.1 mM
[1] = molecular target: T1, Lysosomal acid glucosylceramidase (Homo sapiens, UniProt P04062); test: Inhibition of recombinant beta-glucocerebrosidase after 10 mins by fluorimetry
T1 sequence (P04062 whole entry): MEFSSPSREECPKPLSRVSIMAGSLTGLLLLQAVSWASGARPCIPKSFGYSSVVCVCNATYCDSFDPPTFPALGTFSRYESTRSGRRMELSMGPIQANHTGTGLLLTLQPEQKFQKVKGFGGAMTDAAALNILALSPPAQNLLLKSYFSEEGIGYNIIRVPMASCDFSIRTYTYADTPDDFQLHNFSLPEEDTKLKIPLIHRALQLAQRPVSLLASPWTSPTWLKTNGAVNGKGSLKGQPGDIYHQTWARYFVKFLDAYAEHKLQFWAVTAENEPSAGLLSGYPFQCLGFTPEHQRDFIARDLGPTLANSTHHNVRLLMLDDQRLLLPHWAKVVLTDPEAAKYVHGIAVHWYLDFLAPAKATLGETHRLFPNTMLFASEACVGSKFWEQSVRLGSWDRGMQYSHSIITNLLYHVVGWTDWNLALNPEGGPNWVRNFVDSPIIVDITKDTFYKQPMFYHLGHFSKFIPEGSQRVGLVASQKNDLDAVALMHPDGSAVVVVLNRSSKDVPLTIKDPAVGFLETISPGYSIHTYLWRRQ
Summary of the method: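 Imiglucerase (0.1 mg/mL stock) in McIlvaine buffer, pH 5.2 or 7.4, with 0.2% sodium taurocholate and 0.1% Triton X-100. Preincubated 30 min at 37 °C with or without inhibitor. Then 4 mM 4-methylumbelliferyl-β-D-glucopyranoside added for 10 min at 37 °C. Stopped with glycine/NaOH pH 10.6; 4-MU read at ex 355/em 460 nm. IC50 from % activity vs log[I], at least five concentrations.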

Oryza sativa [2] = test: Inhibition of rice alpha-galactosidase at 0.1 mM
[3] = Dissociation constant, pKa of the compound; format: physicochemical
[4] = molecular target: T1, Lysosomal acid glucosylceramidase; test: Inhibition of recombinant beta-glucocerebrosidase at pH 7.4 after 10 mins by fluorimetry
Prunus dulcis = test: Inhibition of sweet almond beta-glucosidase at 0.1 mM
Oryza sativa [5] = test: Inhibition of rice alpha-glucosidase at 0.1 mM
[6] = Cytotoxicity against human fibroblast at 300 uM after 24 hrs by MTT assay; format: cell-based
[7] = test system: Glucosylceramide synthase (Homo sapiens); test: Inhibition of glucosylceramide synthase in human A549 cells at 250 uM after 35 mins by fluorescence-coupled HPLC analysis
[8] = molecular target: T2, Beta-galactosidase (Bos taurus) (UniProt Q58D55); test: Inhibition of bovine liver beta-galactosidase at 0.1 mM
T2 sequence (whole entry): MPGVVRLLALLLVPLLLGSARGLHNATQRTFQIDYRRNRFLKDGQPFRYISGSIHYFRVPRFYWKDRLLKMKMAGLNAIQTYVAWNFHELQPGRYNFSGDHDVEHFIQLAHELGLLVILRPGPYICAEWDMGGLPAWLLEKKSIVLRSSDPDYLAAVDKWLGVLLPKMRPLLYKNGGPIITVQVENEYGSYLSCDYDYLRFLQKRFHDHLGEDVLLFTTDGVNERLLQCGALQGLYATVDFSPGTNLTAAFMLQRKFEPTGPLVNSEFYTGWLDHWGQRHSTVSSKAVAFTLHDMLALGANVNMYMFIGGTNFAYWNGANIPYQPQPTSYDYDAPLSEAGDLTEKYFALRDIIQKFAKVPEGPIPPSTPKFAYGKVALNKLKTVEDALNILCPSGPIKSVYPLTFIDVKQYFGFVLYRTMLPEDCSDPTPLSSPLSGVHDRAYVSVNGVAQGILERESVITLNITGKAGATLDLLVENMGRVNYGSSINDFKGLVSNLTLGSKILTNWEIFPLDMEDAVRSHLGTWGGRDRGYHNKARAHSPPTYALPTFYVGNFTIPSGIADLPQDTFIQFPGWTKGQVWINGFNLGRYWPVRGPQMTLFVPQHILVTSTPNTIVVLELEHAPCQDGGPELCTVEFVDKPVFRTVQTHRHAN

[9] = molecular target: T1, Lysosomal acid glucosylceramidase; test: Inhibition of recombinant beta-glucocerebrosidase at pH 5.2 after 10 mins by fluorimetry
[10] = molecular target: T3, Lysosomal acid glucosylceramidase (Homo sapiens) (UniProt P04062); test: Inhibition of beta-glucocerebrosidase in human fibroblast at 50 uM after 24 hrs by fluorescence assay
T3 sequence (whole entry): T1 sequence (P04062 whole entry)
Summary of the method: (§1)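 Wild-type human fibroblasts exposed to compound for 24 h (10, 20 or 50 μM, as listed) with 5 mM substrate. Cellular GCase activity then measured.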

[11] = molecular target: T3, Lysosomal acid glucosylceramidase (Homo sapiens); test: Binding affinity to recombinant beta-glucocerebrosidase assessed as enzymatic activity at 150 uM after 60 mins by thermal stabilization assay relative to control
[12] = Selectivity index, ratio of CC50 for human fibroblast to Ki for beta-glucocerebrosidase
[13] = Cytotoxicity against human fibroblast after 24 hrs by MTT assay; format: cell-based; conditions: human fibroblasts
[14] = molecular target: T3, Lysosomal acid glucosylceramidase (Homo sapiens); test: Binding affinity to recombinant beta-glucocerebrosidase assessed as enzymatic activity at 100 uM after 60 mins by thermal stabilization assay relative to control
[15] = molecular target: T3, Lysosomal acid glucosylceramidase (Homo sapiens); test: Binding affinity to recombinant beta-glucocerebrosidase assessed as enzymatic activity at 50 uM after 60 mins by thermal stabilization assay relative to control
[16] = molecular target: T3, Lysosomal acid glucosylceramidase (Homo sapiens); test: Binding affinity to recombinant beta-glucocerebrosidase assessed as enzymatic activity at 10 uM after 40 mins by thermal stabilization assay relative to control
Summary of the method: (§2)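 Recombinant GCase (imiglucerase, 2 mg/mL aliquots) held at pH 7.4 and 48 °C with 0 (control) or 10–150 μM compound. At 20, 40 or 60 min, acetate-phosphate buffer (pH 5.0) and 4 mM 4-methylumbelliferyl β-D-glucoside in McIlvaine pH 5.2 added. Incubated 10 min at 37 °C with 0.1% Triton X-100 and 0.2% taurodeoxycholic acid. Stopped with glycine pH 10.6; 4-MU fluorescence read. Activity expressed relative to enzyme at 37 °C.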

[17] = molecular target: T3, Lysosomal acid glucosylceramidase (Homo sapiens); test: Binding affinity to recombinant beta-glucocerebrosidase assessed as enzymatic activity at 25 uM after 40 mins by thermal stabilization assay relative to control; summary of the method: as §2
[18] = molecular target: T3, Lysosomal acid glucosylceramidase (Homo sapiens); test: Binding affinity to recombinant beta-glucocerebrosidase assessed as enzymatic activity at 100 uM after 40 mins by thermal stabilization assay relative to control
[19] = molecular target: T3, Lysosomal acid glucosylceramidase (Homo sapiens); test: Binding affinity to recombinant beta-glucocerebrosidase assessed as enzymatic activity at 100 uM after 20 mins by thermal stabilization assay relative to control
[20] = molecular target: T1, Lysosomal acid glucosylceramidase; test: Competitive inhibition of beta-glucocerebrosidase at pH 5.2 by Lineweaver-Burke plot analysis
[21] = molecular target: T3, Lysosomal acid glucosylceramidase (Homo sapiens); test: Binding affinity to recombinant beta-glucocerebrosidase assessed as enzymatic activity at 10 uM after 60 mins by thermal stabilization assay relative to control; summary of the method: as §2
[22] = molecular target: T3, Lysosomal acid glucosylceramidase (Homo sapiens); test: Inhibition of beta-glucocerebrosidase in human fibroblast at 20 uM after 24 hrs by fluorescence assay; summary of the method: as §1
[23] = molecular target: T3, Lysosomal acid glucosylceramidase (Homo sapiens); test: Binding affinity to recombinant beta-glucocerebrosidase assessed as enzymatic activity at 150 uM after 40 mins by thermal stabilization assay relative to control
[24] = molecular target: T3, Lysosomal acid glucosylceramidase (Homo sapiens); test: Binding affinity to recombinant beta-glucocerebrosidase assessed as enzymatic activity at 50 uM after 40 mins by thermal stabilization assay relative to control
[25] = molecular target: T3, Lysosomal acid glucosylceramidase (Homo sapiens); test: Binding affinity to recombinant beta-glucocerebrosidase assessed as enzymatic activity at 25 uM after 60 mins by thermal stabilization assay relative to control; summary of the method: as §2
[26] = molecular target: T3, Lysosomal acid glucosylceramidase (Homo sapiens); test: Binding affinity to recombinant beta-glucocerebrosidase assessed as enzymatic activity at 150 uM after 20 mins by thermal stabilization assay relative to control
[27] = molecular target: T3, Lysosomal acid glucosylceramidase (Homo sapiens); test: Binding affinity to recombinant beta-glucocerebrosidase assessed as enzymatic activity at 50 uM after 20 mins by thermal stabilization assay relative to control
[28] = molecular target: T3, Lysosomal acid glucosylceramidase (Homo sapiens); test: Inhibition of beta-glucocerebrosidase in human fibroblast at 10 uM after 24 hrs by fluorescence assay; summary of the method: as §1
[29] = molecular target: T3, Lysosomal acid glucosylceramidase (Homo sapiens); test: Binding affinity to recombinant beta-glucocerebrosidase assessed as enzymatic activity at 10 uM after 20 mins by thermal stabilization assay relative to control; summary of the method: as §2
[30] = molecular target: T3, Lysosomal acid glucosylceramidase (Homo sapiens); test: Binding affinity to recombinant beta-glucocerebrosidase assessed as enzymatic activity at 25 uM after 20 mins by thermal stabilization assay relative to control; summary of the method: as §2
[31] = molecular target: T3, Lysosomal acid glucosylceramidase (Homo sapiens); conditions: 0.1 to 0.25 uM

| SMILES | inhibition (Saccharomyces cerevisiae) | IC50 [1] [nM] | inhibition (Oryza sativa [2]) | pKa [3] | IC50 [4] [nM] | inhibition (Prunus dulcis) | inhibition (Oryza sativa [5]) | Activity [6] | inhibition [8] | IC50 [9] [nM] | inhibition [10] | fold change (FC) [11] | fold change (FC) [14] | fold change (FC) [15] | fold change (FC) [18] | fold change (FC) [19] | Ki [20] [nM] | fold change (FC) [23] | fold change (FC) [24] | fold change (FC) [26] | other results |
| --- | --- | --- | --- | --- | --- | --- | --- | --- | --- | --- | --- | --- | --- | --- | --- | --- | --- | --- | --- | --- | --- |
| CCCCCCn1cc(CCCN[C@H]2[C@H](O)[C@@H](O)[C@H](O)[C@@H](O)[C@@H]2O)nn1 | inactive | 257000 | inactive | 10.4 | 44600 | inactive | inactive | Non-toxic | inactive | 257000 | < 5% |  |  |  |  |  |  |  |  |  | inhibition [7]: 30% |
| CCCCCCCCCCCCn1cc(CN[C@H]2[C@H](O)[C@@H](O)[C@H](O)[C@@H](O)[C@@H]2O)nn1 | inactive | 30.2 | inactive | 7.1 | 60 | inactive | inactive |  | inactive | 30 | Toxic | 26.2 | 28.7 | 24.9 | 12.8 | 3.41 | 60 | 11.5 | 10.9 | 3.21 | Selectivity Index [12]: 916; CC50 at 24 h [13]: 55000 nM; fold change (FC) [16]: 8.48; fold change (FC) [17]: 9.42; fold change (FC) [21]: 18.7; inhibition [22]: 90%; fold change (FC) [25]: 23.2; fold change (FC) [27]: 3.11; inhibition [28]: 87%; fold change (FC) [29]: 2.65; fold change (FC) [30]: 2.97 |
| CCCCCCCCCCCn1cc(CCN[C@H]2[C@H](O)[C@@H](O)[C@H](O)[C@@H](O)[C@@H]2O)nn1 | inactive | 25700 | inactive | 9.1 | 4900 | inactive | inactive | Non-toxic | inactive | 25400 | 50% | 5.3 | 11.6 | 9.63 | 6.7 | 2.55 | 20200 | 4.79 | 5.98 | 2.5 | inhibition [7]: 30%; fold change (FC) [27]: 2.43 |
| CCCCCCCCCCn1cc(CN[C@H]2[C@H](O)[C@@H](O)[C@H](O)[C@@H](O)[C@@H]2O)nn1 | inactive | 93.3 | inactive | 7.1 | 90 | inactive | inactive | Non-toxic | inactive | 100 | 90% | 25.9 | 20.9 | 17.2 | 8.88 | 2.91 | 90 | 10.5 | 8.33 | 3.24 | Selectivity Index [12]: >=3300; fold change (FC) [16]: 3.56; fold change (FC) [17]: 5.95; inhibition [31]: Active; fold change (FC) [21]: 4.19; inhibition [22]: 71%; fold change (FC) [25]: 10.2; fold change (FC) [27]: 2.7; inhibition [28]: 58%; fold change (FC) [29]: 1.55; fold change (FC) [30]: 2.21 |
